From ChEMBL document CHEMBL5154719, “Probing Embryonic Development Enables the Discovery of Unique Small-Molecule Bone Morphogenetic Protein Potentiators” (J Med Chem, 2022) come the findings set out here.

As usually defined, the IC50 is the point on the concentration scale where inhibition reaches its midpoint. Lower therefore signals higher potency.

Activity calls are given as the source filed them. The calls are words filed in the database; no cut-off is given here.

For test [1], the system named is C2C12. Kind of test: Induction of BMP-dependent osteogenesis in mouse C2C12 cells incubated for 72 hrs. It counts as functional, cell-based. In a few lines: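 C2C12 myoblasts, 2000 cells/well in DMEM with 6% heat-inactivated FBS, grown 16 h; compounds added in triplicate, then BMP-4 at 7.5 ng/mL; 72 h. ALP activity read by luminescence after lysis with CDP-Star substrate, 1 h at room temperature in the dark. Activity with 7.5 ng/mL BMP-4 in DMSO set to 100%. EC50 by curve fitting.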

The nature of test [2]: Inhibition of DMH-1 induced cardiogenesis in mouse ESC transfected with Myh6-GFP. Type of test: functional, cell-based. As to conditions: embryonic stem cell. In a few lines:
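mESC-Myh6-GFP, 500 cells/well on gelatine, LIF-free medium from day 0. On day 3, compounds added (triplicates for IC50) with DMH-1 at 0.5 μM final, 0.2% DMSO, 6% FBS; 24 h. Medium then changed, refreshed days 7 and 9. Day 11: PFA fixation, DAPI stain, automated imaging of GFP intensity and cell count, normalized to DMH-1. Cell count below 70% of DMH-1 flagged as cytotoxic.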

The target of test [3] is Glycogen synthase kinase-3 beta (Homo sapiens, UniProt P49841). Briefly: Inhibition of GSK3beta (unknown origin).
The nature of test [4]: Induction of alkaline phosphatase activation in mouse C2C12 cells assessed as fold increase incubated in presence of 50 ng/ml BMP4 at 1 uM relative to BMP4 alone. Type of test: functional.
The subject of test [5] is Embryonic stem cell. Kind of test: Induction of cardiac differentiation in mouse ESC transfected with Myh6-GFP treated for 48 hrs and measured after 3 to 6 days by imaging analysis. It counts as functional, cell-based. As to conditions: time 3-6 day. A digest of the protocol: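 mESC-Myh6-GFP seeded on 0.1% gelatine at 500 cells/well in LIF-free medium to differentiate spontaneously (day 0). Inhibitors given dose-dependently for 48 h over the stated day windows. Medium later changed to complete LIF-free medium. On day 11, cells PFA-fixed and DAPI-stained. GFP+ cardiomyocytes quantified by high-content imaging, normalized to DMSO; mean ± SEM.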

A further test deals with SAOS-2. Briefly: Induction of osteoblastic mineralization in human SAOS-2 cells at 25 nM followed by BMP-4 addition measured after 11 days of osteogenic differentiation. Type of test: functional, cell-based. As to conditions: time 11.0 day. A digest of the protocol:
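SaOS-2 cells, 8×10³ cells/well, in osteogenic medium (10 mM β-glycerophosphate, 0.2 mM ascorbic acid, 10 nM dexamethasone) with 2 ng/mL BMP-4 or BMP-2 for 11 days. Medium and compound changed every 3 days; ascorbate refreshed daily; DMSO 0.01% vehicle. Mineralization by von Kossa staining; stained area quantified from at least four images per condition at 100× magnification.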

The subject of test [6] is C2C12. Briefly: Potentiation of BMP receptor in BMP-4 stimulated mouse C2C12 cells assessed as decrease in cytoplasmic Smad2 level preincubated for 24 hrs followed by BMP-4 stimulation and measured after 30 mins in presence of […]/BMP by Western blot analysis. It counts as cell-based. As to conditions: filed as activator, time 24.5 hrs. In a few lines: (§1)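 C2C12 cells exposed to compound with TGFβ-2 (10 ng/mL) for 24 h; for nuclear readout, a further 30 min BMP-4 at 2 ng/mL. Cytoplasmic and nuclear fractions isolated in HEPES buffers, pH 7.5, with phosphatase and protease inhibitors. Smads detected by Western blot, luminescence normalized to total protein per lane (trichloroethanol stain), then to DMSO.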

For test [7], the system named is C2C12. Briefly: Potentiation of BMP receptor in mouse C2C12 cells assessed as decrease in cytoplasmic Smad2 level incubated for 24 hrs in presence of […]/BMP by Western blot analysis. Type of test: cell-based. As to conditions: filed as activator. In a few lines:
as §1
For orientation: In western blotting, separated proteins are transferred to a membrane and probed.

For test [8], the system named is C2C12. Briefly: […] of osteoblastogenesis in mouse C2C12 cells assessed as upregulation of Runx2 gene expression in presence of BMP4 at 1 uM measured after 72 hrs. It counts as functional, cell-based. In a few lines:
(§2)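 C2C12 cells plated at 1 × 10⁵ cells/well and treated with compound (1 μM) plus BMP-4 (7.5 ng/mL) or DMSO for 72 h. RNA isolated and transcripts quantified by qRT-PCR using the ΔΔCp method. Mean of triplicates ± SD, normalized to DMSO.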

Test [9] deals with C2C12. Kind of test: […] of osteoblastogenesis in mouse C2C12 cells assessed as upregulation of Alp gene expression in presence of BMP4 at 1 uM measured after 72 hrs. It counts as functional, cell-based. A digest of the protocol: as §2
The test system of test [10] is C2C12. Kind of test: […] of osteoblastogenesis in mouse C2C12 cells assessed as upregulation of Ocn gene expression in presence of BMP4 at 1 uM measured after 72 hrs. Type of test: functional, cell-based. A digest of the protocol: as §2
Test [11] relates to C2C12. Kind of test: […] of osteoblastogenesis in mouse C2C12 cells assessed as upregulation of Opn gene expression in presence of BMP4 at 1 uM measured after 72 hrs. It counts as functional, cell-based. In a few lines:
as §2

Test [12] concerns C2C12. Briefly: […] of osteoblastogenesis in mouse C2C12 cells assessed as upregulation of Col1a1 gene expression in presence of BMP4 at 1 uM measured after 72 hrs. Type of test: functional, cell-based. In a few lines: as §2
Test [13] deals with C2C12. Briefly: […] of osteoblastogenesis in mouse C2C12 cells assessed as upregulation of Osx gene expression in presence of BMP4 at 1 uM measured after 72 hrs. It counts as functional, cell-based. A digest of the protocol: as §2
In test [14] the test system is C2C12. Briefly: Potentiation of BMP receptor in mouse C2C12 cells assessed as increase in Id1 gene expression level incubated for 24 hrs by qRT-PCR analysis. As to conditions: filed as activator. A general note: In qPCR the cycle at which signal appears reflects the starting amount.
Test [15] has as its system C2C12. Briefly: Potentiation of BMP receptor in mouse C2C12 cells assessed as increase in Id2 gene expression level incubated for 24 hrs by qRT-PCR analysis. As to conditions: filed as activator.
The subject of test [16] is Embryonic stem cell. Kind of test: Induction of cardiac differentiation in mouse ESC transfected with Myh6-GFP treated for 48 hrs and measured after 4 to 6 days by imaging analysis. It counts as functional, cell-based. As to conditions: time 4-6 day.

Chain of Glycogen synthase kinase-3 beta (P49841 whole entry): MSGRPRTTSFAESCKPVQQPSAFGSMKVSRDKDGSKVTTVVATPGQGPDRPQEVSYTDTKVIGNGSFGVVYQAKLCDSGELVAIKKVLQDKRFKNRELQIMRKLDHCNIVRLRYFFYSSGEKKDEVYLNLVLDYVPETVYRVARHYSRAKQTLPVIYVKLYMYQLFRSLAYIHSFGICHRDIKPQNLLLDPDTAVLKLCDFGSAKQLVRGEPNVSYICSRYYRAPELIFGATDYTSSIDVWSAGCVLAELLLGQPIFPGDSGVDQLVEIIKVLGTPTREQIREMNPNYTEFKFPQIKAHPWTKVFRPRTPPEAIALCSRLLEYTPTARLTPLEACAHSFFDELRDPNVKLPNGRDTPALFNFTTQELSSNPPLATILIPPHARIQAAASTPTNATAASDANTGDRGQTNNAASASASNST

Consider `Cc1cc(Nc2cc(Cl)nc(Oc3ccc([N+](=O)[O-])cc3)n2)n[nH]1`, for which the result in the test with C2C12 [1] was Active. The values for the IC50 in test [2] and in [3] were 200 nM and 2 nM, respectively. Moreover, the “fold change (FC)” value in test [4] was 2.

In the case of `c1cc(-c2cnn3cc(-c4ccc(OCCN5CCCCC5)cc4)cnc23)ccn1`, the result in the test on Embryonic stem cell [5] was Active.

As to `O=c1c(-c2ccc(C(F)(F)F)cc2)c(-n2cncn2)oc2ccccc12`, the outcome with SAOS-2, in the test on C2C12 [6], with C2C12 [7], in the test with C2C12 [1], in the test with C2C12 [8] and in the test with C2C12 [9] was Active. Further, the outcome with C2C12 [10], with C2C12 [11], in the test with C2C12 [12], with C2C12 [13], with C2C12 [14] and with C2C12 [15] was Active. This compound yielded an IC50 in test [2] of 200 nM.

As to `NC(=O)c1ccc(-c2nc(-c3ccccn3)c(-c3ccc4c(c3)OCO4)[nH]2)cc1`, in the test on Embryonic stem cell [16], the result was Active.
